ChEMBL document CHEMBL1144203, “Synthesis and antiviral evaluation of acyclic azanucleosides developed from sulfanilamide as a lead structure” (Bioorg Med Chem, 2008)
The source made the active and inactive calls. No cut-off for these calls is given here.

How the values were obtained:
Human alphaherpesvirus 2 = test: Antiviral activity against HSV2 virus infected in HEL cells assessed as inhibition of virus-induced cytopathic effect at 100 uM by MTS assay; assay type: functional, organism-based
HEL = test: Cytotoxicity against HEL cells assessed as decrease in cell viability upto 100 uM by MTS assay; assay type: cell-based; conditions: human
[1] = Cytotoxicity against CRFK cells assessed as decrease in cell viability by MTS assay; assay type: cell-based, Felis catus; conditions: cat
Summary of the method: (§1)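 Uninfected host cells were exposed to compound. CC50 was taken as the concentration giving a 50% fall in cell viability, measured by a colorimetric formazan-based MTS assay.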

Feline coronavirus = test: Antiviral activity against feline coronavirus infected in CRFK cells assessed as inhibition of virus-induced cytopathic effect at 100 uM by MTS assay; assay type: functional, organism-based
Punta Toro virus [2] = test: Antiviral activity against Punta Toro virus infected in Vero cells assessed as inhibition of virus-induced cytopathic effect by MTS assay; assay type: functional, organism-based
Summary of the method: (§2)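 Vero cell monolayers infected with Coxsackie B4 virus or Punta Toro virus, with test compounds at up to 100 μM. EC50 is the concentration giving 50% inhibition of virus-induced cytopathic effect (CPE), scored visually or from cell viability by the colorimetric formazan-based MTS assay.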

[3] = Cytotoxicity against MDCK cells assessed as decrease in cell viability by MTS assay; assay type: cell-based, Canis lupus familiaris; conditions: dog; summary of the method: as §1
Coxsackievirus B4 [4] = test: Antiviral activity against Coxsackievirus B4 infected in Vero cells assessed as inhibition of virus-induced cytopathic effect by MTS assay; assay type: functional, organism-based; conditions: Enterovirus B; summary of the method: as §2
[5] = Cytotoxicity against MDCK cells assessed as alteration in cell morphology by MTS assay; assay type: cell-based, Canis lupus familiaris; conditions: dog
Summary of the method: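 Uninfected host cells were exposed to compound and examined under the microscope. MCC was the minimal compound concentration causing a microscopically detectable change in normal cell morphology.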

HeLa = test: Cytotoxicity against human HeLa cells assessed as decrease in cell viability upto 100 uM by MTS assay; assay type: functional, cell-based
Summary of the method: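 Uninfected HeLa host cells were tested up to 100 μM. CC50 is the concentration causing a 50% drop in cell viability by colorimetric formazan-based MTS assay. Alternatively, MCC is the minimal concentration giving microscopically detectable alteration of normal cell morphology.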

Felid alphaherpesvirus 1 = test: Antiviral activity against feline herpes virus infected in CRFK cells assessed as inhibition of virus-induced cytopathic effect at 100 uM by MTS assay; assay type: functional, organism-based
[6] = test system: Respiratory syncytial virus; test: Antiviral activity against respiratory syncytial virus infected in HeLa cells assessed as inhibition of virus-induced cytopathic effect at 100 uM by MTS assay; assay type: functional, organism-based
Summary of the method: (§3)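 HeLa cells were infected with the virus, and compounds were tested up to 100 μM. EC50 is the concentration that halves virus-induced cytopathic effect, read by visual CPE scoring or by MTS formazan colorimetric viability measurement.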

Human respirovirus 3 = test: Antiviral activity against Parainfluenza 3 virus infected in Vero cells assessed as inhibition of virus-induced cytopathic effect at 100 uM by MTS assay; assay type: functional, organism-based
Summary of the method: (§4)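 Vero cell monolayers were infected with the virus in cell-based CPE assays. EC50 is the concentration giving 50% inhibition of virus-induced cytopathic effect, scored visually or by MTS formazan colorimetric cell-viability read-out. The highest concentration tested was 100 μM for most compounds and lower for a few.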

Human alphaherpesvirus 1 = test: Antiviral activity against HSV1 virus infected in HEL cells assessed as inhibition of virus-induced cytopathic effect at 100 uM by MTS assay; assay type: functional, organism-based
Coxsackievirus B4 [7] = test: Antiviral activity against Coxsackievirus B4 infected in HeLa cells assessed as inhibition of virus-induced cytopathic effect at 100 uM by MTS assay; assay type: functional, organism-based; summary of the method: as §3
[8] = test system: Mammalian orthoreovirus 1; test: Antiviral activity against Reovirus1 infected in Vero cells assessed as inhibition of virus-induced cytopathic effect at 100 uM by MTS assay; assay type: functional, organism-based; summary of the method: as §4
Sindbis virus = test: Antiviral activity against Sindbis virus infected in Vero cells assessed as inhibition of virus-induced cytopathic effect at 100 uM by MTS assay; assay type: functional, organism-based; summary of the method: as §4
MDCK = test: Cytotoxicity against MDCK cells assessed as decrease in cell viability upto 100 uM by MTS assay; assay type: cell-based, Canis lupus familiaris; conditions: dog
Coxsackievirus B4 [9] = test: Antiviral activity against Coxsackievirus B4 infected in Vero cells assessed as inhibition of virus-induced cytopathic effect at 100 uM by MTS assay; assay type: functional, organism-based; summary of the method: as §4
Punta Toro virus [10] = test: Antiviral activity against Punta Toro virus infected in Vero cells assessed as inhibition of virus-induced cytopathic effect at 100 uM by MTS assay; assay type: functional, organism-based; summary of the method: as §4
[11] = Cytotoxicity against CRFK cells assessed as decrease in cell viability upto 100 uM by MTS assay; assay type: cell-based, Felis catus; conditions: cat
Vero = test: Cytotoxicity against african green monkey Vero cells assessed as decrease in cell viability upto 100 uM by MTS assay; assay type: cell-based; conditions: chlorocebus sabaeus

Structure (SMILES) | Activity (Human alphaherpesvirus 2) | Activity (HEL) | Activity (Feline coronavirus) | Activity (HeLa) | Activity (Felid alphaherpesvirus 1) | Activity [6] | Activity (Human respirovirus 3) | Activity (Human alphaherpesvirus 1) | Activity (Coxsackievirus B4 [7]) | Activity [8] | Activity (Sindbis virus) | other results
CC(C)(C)C(=O)OCCN(Cn1cc(F)c(=O)[nH]c1=O)S(=O)(=O)c1cccc([N+](=O)[O-])c1 | inactive | Not Active | inactive | inactive | inactive | inactive | inactive | inactive | inactive | inactive | inactive | CC50 [1]: 95 µM; EC50 (Punta Toro virus [2]): 100 µM; CC50 [3]: > 100 µM; EC50 (Coxsackievirus B4 [4]): 100 µM; MCC [5]: ≥ 100 µM
CC(=O)Nc1ccc(S(=O)(=O)N(CCO)Cn2ccc(=O)[nH]c2=O)cc1 | inactive | Not Active | inactive | inactive | inactive | inactive | inactive | inactive | inactive | inactive | inactive | Activity (MDCK): Not Active; Activity (Coxsackievirus B4 [9]): inactive; Activity (Punta Toro virus [10]): inactive; Activity [11]: Not Active; Activity (Vero): Not Active
